Target: Sodium/hydrogen exchanger (Oryctolagus cuniculus, UniProt P23791+P50482+P26432)
Assay: Inhibition of 5-N-(ethyl isopropyl)-amiloride[EIPA]-sensitive Na+ uptake into acidified rabbit erythrocytes.
Type: functional
Summary of the method: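 Rabbit blood (heparinized) red cells, washed, acidified in pH 6.2 KCl buffer with ouabain, 10 min 37 °C; internal pH clamped with 200 μM DIDS and 1 mM acetazolamide, 30 min 37 °C. Uptake 5 min at 37 °C in pH 8.0 buffer with 10 mM NaCl plus ²²Na tracer, 1% DMSO. Triplicates; counts with 10 μM EIPA subtracted; IC50 by nonlinear fit.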

| IC50 [nM] | Structure (SMILES) |
| --- | --- |
| 5.7 | CCCc1cc(C)c(C(=O)N=C(N)N)cc1S(C)(=O)=O |
| 16 | Cc1cc(-c2ccco2)c(S(C)(=O)=O)cc1C(=O)N=C(N)N |
| 27 | CCc1cc(Oc2cccnc2)c(S(C)(=O)=O)cc1C(=O)N=C(N)N |
| 14 | Cc1cc(Oc2ccccc2Cl)c(S(C)(=O)=O)cc1C(=O)N=C(N)N |
| 100 | Cc1c(C(=O)N=C(N)N)cc(S(C)(=O)=O)cc1-n1cccc1 |
| 100 | Cc1cc(-n2cnc3ccccc32)c(S(C)(=O)=O)cc1C(=O)N=C(N)N |
| 13 | Cc1cc(Oc2ccc(Cl)cc2)c(S(C)(=O)=O)cc1C(=O)N=C(N)N |
| 13 | Cc1cc(Sc2ccncc2)c(S(C)(=O)=O)cc1C(=O)N=C(N)N |
| 28 | Cc1cn(-c2cc(C)c(C(=O)N=C(N)N)cc2S(C)(=O)=O)cn1 |
| 63 | CCc1cc(Cl)c(S(C)(=O)=O)cc1C(=O)N=C(N)N |
| 4.8 | CCc1cc(C)c(C(=O)N=C(N)N)cc1S(C)(=O)=O |
| 45 | Cc1cc(-c2ccc(Cl)cc2)c(S(C)(=O)=O)cc1C(=O)N=C(N)N |
| 21 | Cc1cc(Nc2ccccc2)c(S(C)(=O)=O)cc1C(=O)N=C(N)N |
| 28 | Cc1cc(OCc2ccccc2)c(S(C)(=O)=O)cc1C(=O)N=C(N)N |
| 75 | Cc1cc(-n2ccc(=O)cc2)c(S(C)(=O)=O)cc1C(=O)N=C(N)N |
| 710 | CS(=O)(=O)c1cc(C(=O)N=C(N)N)ccc1-n1ccc(=O)cc1 |
| 19 | CCOc1cc(C)c(C(=O)N=C(N)N)cc1S(C)(=O)=O |
| 30 | CCc1cc(OC)c(S(C)(=O)=O)cc1C(=O)N=C(N)N |

| IC50 [nM] | Structure (SMILES) |
| --- | --- |
| 8.8 | Cc1cc(Oc2cccnc2)c(S(C)(=O)=O)cc1C(=O)N=C(N)N |
| 25 | Cc1cc(-n2cccn2)c(S(C)(=O)=O)cc1C(=O)N=C(N)N |
| 25 | Cc1ccc(-c2cc(C)c(C(=O)N=C(N)N)cc2S(C)(=O)=O)cc1 |
| 21 | Cc1cc(Oc2cccc(Cl)c2)c(S(C)(=O)=O)cc1C(=O)N=C(N)N |
| 12 | Cc1cc(Br)c(S(C)(=O)=O)cc1C(=O)N=C(N)N |
| 930 | CCc1cc(-n2ccc(=O)cc2)c(S(C)(=O)=O)cc1C(=O)N=C(N)N |
| 29 | Cc1cc(-n2ccnc2C)c(S(C)(=O)=O)cc1C(=O)N=C(N)N |
| 130 | CS(=O)(=O)c1cc(C(=O)N=C(N)N)c(Cl)cc1-n1ccnc1 |
| 36 | Cc1cc(-c2ccc(F)cc2)c(S(C)(=O)=O)cc1C(=O)N=C(N)N |
| 41 | CCc1cc(N2CCC(O)CC2)c(S(C)(=O)=O)cc1C(=O)N=C(N)N |
| 9500 | CCN(CC)Cc1cc(Br)c(S(C)(=O)=O)cc1C(=O)N=C(N)N |
| 25 | CCc1cc(N2CCCCC2)c(S(C)(=O)=O)cc1C(=O)N=C(N)N |
| 10 | Cc1cc(Oc2ccccc2)c(S(C)(=O)=O)cc1C(=O)N=C(N)N |
| 19 | Cc1cc(-c2ccccc2)c(S(C)(=O)=O)cc1C(=O)N=C(N)N |
| 150 | CS(=O)(=O)c1cc(C(=O)N=C(N)N)ccc1-n1ccnc1 |
| 41 | CCc1cc(Br)c(S(C)(=O)=O)cc1C(=O)N=C(N)N |
| 14 | Cc1cc(Sc2ccccc2)c(S(C)(=O)=O)cc1C(=O)N=C(N)N |
| 23 | Cc1cc(-n2ccnc2)c(S(C)(=O)=O)cc1C(=O)N=C(N)N |

Continued, compound first:

| Structure (SMILES) | IC50 [nM] |
| --- | --- |
| COc1cc(C)c(C(=O)N=C(N)N)cc1S(C)(=O)=O | 16 |
| Cc1c(C(=O)N=C(N)N)cc(S(C)(=O)=O)c(Cl)c1Cl | 29 |
| Cc1cc(N2CCCC2)c(S(C)(=O)=O)cc1C(=O)N=C(N)N | 11 |
| Cc1cc(Sc2cccc(Cl)c2)c(S(C)(=O)=O)cc1C(=O)N=C(N)N | 37 |
| Cc1c(C(=O)N=C(N)N)cc(S(C)(=O)=O)c(Cl)c1C | 58 |
| Cc1cc(-c2ccc(Cl)cc2Cl)c(S(C)(=O)=O)cc1C(=O)N=C(N)N | 42 |
| Cc1cc(O)c(S(C)(=O)=O)cc1C(=O)N=C(N)N | 220 |
| Cc1cc(N2CCC(N)CC2)c(S(C)(=O)=O)cc1C(=O)N=C(N)N | 9.8 |
| Cc1cc(Oc2cncc(Cl)c2)c(S(C)(=O)=O)cc1C(=O)N=C(N)N | 14 |
| Cc1ccc(C(=O)N=C(N)N)cc1S(C)(=O)=O | 210 |
| Cc1ccc(-c2ccc(C(=O)N=C(N)N)cc2S(C)(=O)=O)cc1 | 100 |
| Cc1cc(Nc2ncccn2)c(S(C)(=O)=O)cc1C(=O)N=C(N)N | 8.3 |
| Cc1cc(C2CCC2)c(S(C)(=O)=O)cc1C(=O)N=C(N)N | 8.2 |
| CCCCCc1cc(C)c(C(=O)N=C(N)N)cc1S(C)(=O)=O | 27 |
| CS(=O)(=O)c1cc(C(=O)N=C(N)N)ccc1C#N | 140 |
| CCC(C)c1cc(C)c(C(=O)N=C(N)N)cc1S(C)(=O)=O (configuration not stated) | 8 |
| CS(=O)(=O)c1cc(C(=O)N=C(N)N)c(N)cc1N1CCCC(O)C1 (configuration not stated) | 160 |
| CS(=O)(=O)c1cc(C(=O)N=C(N)N)c(Cl)cc1Oc1cccnc1 | 52 |
| Cc1c(C(=O)N=C(N)N)ccc(Cl)c1S(C)(=O)=O | 130 |
| CS(=O)(=O)c1cc(C(=O)N=C(N)N)ccc1C1CCCCC1 | 340 |
| Cc1cc(Sc2ccccc2Cl)c(S(C)(=O)=O)cc1C(=O)N=C(N)N | 14 |
| CS(=O)(=O)c1cc(C(=O)N=C(N)N)c(F)cc1F | 630 |
| Cc1ccc(S(C)(=O)=O)cc1C(=O)N=C(N)N | 150 |
| Cc1cc(Cl)c(S(C)(=O)=O)cc1C(=O)N=C(N)N | 25 |

| Structure (SMILES) | IC50 [nM] |
| --- | --- |
| CSc1cc(C)c(C(=O)N=C(N)N)cc1S(C)(=O)=O | 6 |
| Cc1cc(OC(C)C)c(S(C)(=O)=O)cc1C(=O)N=C(N)N | 19 |
| Cc1cc(N2CCCCC2)c(S(C)(=O)=O)cc1C(=O)N=C(N)N | 21 |
| CS(=O)(=O)c1cc(C(=O)N=C(N)N)c(Cl)cc1Cl | 140 |
| Cc1c(C(=O)N=C(N)N)cc(S(C)(=O)=O)c(Cl)c1[N+](=O)[O-] | 44 |
| CCSc1cc(C)c(C(=O)N=C(N)N)cc1S(C)(=O)=O | 5.9 |
| Cc1cc(OC2CCCCC2)c(S(C)(=O)=O)cc1C(=O)N=C(N)N | 37 |
| COc1cc(Cl)c(C(=O)N=C(N)N)cc1S(C)(=O)=O | 40 |
| CS(=O)(=O)c1cc(C(=O)N=C(N)N)c(Cl)cc1N1CCC(N)CC1 | 20 |
| CS(=O)(=O)c1cc(C(=O)N=C(N)N)c(N)cc1N1CCCCC1 | 190 |
| CS(=O)(=O)c1cc(C(=O)N=C(N)N)ccc1Oc1cccnc1 | 76 |
| CS(=O)(=O)c1cc(C(=O)N=C(N)N)ccc1N1CCCC(O)C1 (configuration not stated) | 65 |
| Cc1cc(OC(C)(C)C)c(S(C)(=O)=O)cc1C(=O)N=C(N)N | 9.4 |
| COc1ccc(C(=O)N=C(N)N)cc1S(C)(=O)=O | 270 |
| Cc1cc(N2CCCC(O)C2)c(S(C)(=O)=O)cc1C(=O)N=C(N)N (configuration not stated) | 30 |
| Cc1cc(Sc2ccc(Cl)cc2)c(S(C)(=O)=O)cc1C(=O)N=C(N)N | 19 |
| Cc1cc(-c2cc(C(F)(F)F)cc(C(F)(F)F)c2)c(S(C)(=O)=O)cc1C(=O)N=C(N)N | 2800 |
| CS(=O)(=O)c1cc(C(=O)N=C(N)N)ccc1N1CCCCC1 | 130 |
| Cc1c(C(=O)N=C(N)N)ccc(Oc2cccnc2)c1S(C)(=O)=O | 2200 |
| CS(=O)(=O)c1cc(C(=O)N=C(N)N)c(N)cc1Cl | 130 |
| Cc1cc(Nc2ccccn2)c(S(C)(=O)=O)cc1C(=O)N=C(N)N | 9.2 |
| CS(=O)(=O)c1cc(C(=O)N=C(N)N)ccc1Br | 180 |
| CS(=O)(=O)c1cc(C(=O)N=C(N)N)ccc1Cl | 380 |
| Cc1cc(SC(C)(C)C)c(S(C)(=O)=O)cc1C(=O)N=C(N)N | 22 |

| Structure (SMILES) | IC50 [nM] |
| --- | --- |
| COc1cc(N2CCC(N)CC2)c(S(C)(=O)=O)cc1C(=O)N=C(N)N | 73 |
| Cc1c(C(=O)N=C(N)N)cc(S(C)(=O)=O)c(-n2ccnc2)c1C | 290 |
| Cc1cc(-c2cc(Cl)cc(Cl)c2)c(S(C)(=O)=O)cc1C(=O)N=C(N)N | 130 |
| Cc1cc(Nc2cccc(Cl)c2)c(S(C)(=O)=O)cc1C(=O)N=C(N)N | 33 |
| Cc1c(C(=O)N=C(N)N)cc(S(C)(=O)=O)c(Oc2cccnc2)c1C | 23 |
| CS(=O)(=O)c1cc(C(=O)N=C(N)N)c(Cl)cc1Nc1ncccn1 | 49 |
| CS(=O)(=O)c1cc(C(=O)N=C(N)N)c(N2CCCCC2)cc1N1CCCCC1 | 1000 |
| Cc1cc(C#N)c(S(C)(=O)=O)cc1C(=O)N=C(N)N | 70 |
| Cc1cc(C(F)(F)F)c(S(C)(=O)=O)cc1C(=O)N=C(N)N | 37 |
| Cc1cc(N)c(S(C)(=O)=O)cc1C(=O)N=C(N)N | 16 |
| Cc1c(C(=O)N=C(N)N)cc(S(C)(=O)=O)c(C)c1C | 55 |
| CS(=O)(=O)c1cc(C(=O)N=C(N)N)ccc1N1CCC(N)CC1 | 160 |
| CS(=O)(=O)c1cc(C(=O)N=C(N)N)ccc1Oc1cncc(Cl)c1 | 75 |
| Cc1cc(F)c(S(C)(=O)=O)cc1C(=O)N=C(N)N | 44 |
| Cc1cc(Br)c(C(=O)N=C(N)N)cc1S(C)(=O)=O | 70 |
| Cc1cc(C2CCCCC2)c(S(C)(=O)=O)cc1C(=O)N=C(N)N | 22 |
| Cc1cc(OC2CCCC2)c(S(C)(=O)=O)cc1C(=O)N=C(N)N | 27 |
| Cc1cc(C)c(S(C)(=O)=O)cc1C(=O)N=C(N)N | 11 |
| Cc1c(C(=O)N=C(N)N)cc(S(C)(=O)=O)c(C#N)c1C | 370 |
| Cc1cc(SC(C)C)c(S(C)(=O)=O)cc1C(=O)N=C(N)N | 12 |
| Cc1cc(C(C)C)c(S(C)(=O)=O)cc1C(=O)N=C(N)N | 2 |
| Cc1cc(N2CCN(c3ncccn3)CC2)c(S(C)(=O)=O)cc1C(=O)N=C(N)N | 27 |
| CS(=O)(=O)c1cc(C(=O)N=C(N)N)c(Cl)cc1N1CCCC(O)C1 (configuration not stated) | 60 |

From ChEMBL document CHEMBL1130075, “(2-Methyl-5-(methylsulfonyl)benzoyl)guanidine Na+/H+ antiporter inhibitors” (J Med Chem, 1997)
